≈ marks a conversion by molar mass, not a printed value. Calls of active or inactive are those of the source. The calls are words filed in the database; no cut-off is given here.
How the values were obtained:
[1] = target: T1, Peroxisome proliferator-activated receptor alpha (Homo sapiens, UniProt Q07869); assay: Agonist activity at human PPAR-alpha
T1 sequence (Q07869 whole entry): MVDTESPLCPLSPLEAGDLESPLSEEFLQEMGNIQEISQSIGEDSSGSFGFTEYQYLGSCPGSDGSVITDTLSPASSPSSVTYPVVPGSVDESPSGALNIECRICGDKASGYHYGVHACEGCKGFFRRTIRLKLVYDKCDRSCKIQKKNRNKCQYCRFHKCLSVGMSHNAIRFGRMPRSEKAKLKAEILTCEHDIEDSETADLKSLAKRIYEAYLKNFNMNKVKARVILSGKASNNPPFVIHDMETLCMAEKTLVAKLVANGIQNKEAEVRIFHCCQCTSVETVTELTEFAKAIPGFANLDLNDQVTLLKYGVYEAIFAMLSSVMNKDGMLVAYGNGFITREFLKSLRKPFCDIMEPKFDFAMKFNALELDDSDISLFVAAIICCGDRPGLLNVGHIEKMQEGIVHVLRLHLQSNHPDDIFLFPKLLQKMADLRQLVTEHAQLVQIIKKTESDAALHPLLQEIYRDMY

[2] = target: T2, Peroxisome proliferator-activated receptor delta (Homo sapiens, UniProt Q03181); assay: Inhibition of human PPAR-delta
T2 sequence (Q03181 whole entry): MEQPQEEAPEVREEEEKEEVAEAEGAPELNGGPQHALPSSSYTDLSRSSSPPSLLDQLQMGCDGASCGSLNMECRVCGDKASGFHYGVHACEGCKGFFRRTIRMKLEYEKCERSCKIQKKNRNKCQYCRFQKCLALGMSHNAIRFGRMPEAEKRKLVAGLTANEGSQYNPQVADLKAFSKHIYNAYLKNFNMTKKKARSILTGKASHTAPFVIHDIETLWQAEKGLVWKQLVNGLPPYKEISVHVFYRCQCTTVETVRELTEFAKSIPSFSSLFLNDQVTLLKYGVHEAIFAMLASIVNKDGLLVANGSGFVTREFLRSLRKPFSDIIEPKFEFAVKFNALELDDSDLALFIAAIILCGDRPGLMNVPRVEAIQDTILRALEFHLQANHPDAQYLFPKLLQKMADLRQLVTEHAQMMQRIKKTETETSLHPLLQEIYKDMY

Plasma = assay: Metabolic stability in mouse plasma assessed as compound remaining at 1 uM after 24 hrs by LC-MS/MS analysis; type: ADME, cell-free; settings: 24 h, 1 µM
Procedure, shortened: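 A 30 mM DMSO stock was diluted to 100 µM in acetonitrile, then spiked into thawed mouse plasma (1 µM final) and incubated at 37 °C. Aliquots were precipitated in acetonitrile containing buspirone, shaken 5 min and centrifuged at 4000g for 10 min. Supernatant was analysed by LC-MS/MS. Percent remaining = concentration at each time / t0 concentration × 100; mean of at least three experiments.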

Mus musculus = assay: Reduction in plasma FGF21 level in C57Bl/6 mouse at 30 mg/kg, ip administered for 4 days followed by fasting for last 48 hrs measured 4 hrs post last dose by ELISA; type: functional, organism-based; design: dose 30 mg/kg
Procedure, shortened: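 C57Bl/6 mice received intraperitoneal drug or saline vehicle daily for four days, with 48 h fasting starting on day 2. Four hours after the final dose, blood was taken by terminal cardiac puncture into EDTA. Plasma FGF21 was measured by ELISA and compared against vehicle by t test.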

Estrogen receptor beta = Estrogen receptor beta (Homo sapiens, UniProt Q92731); assay: Inhibition of human estrogen receptor beta
Chain of Estrogen receptor beta (Q92731 whole entry): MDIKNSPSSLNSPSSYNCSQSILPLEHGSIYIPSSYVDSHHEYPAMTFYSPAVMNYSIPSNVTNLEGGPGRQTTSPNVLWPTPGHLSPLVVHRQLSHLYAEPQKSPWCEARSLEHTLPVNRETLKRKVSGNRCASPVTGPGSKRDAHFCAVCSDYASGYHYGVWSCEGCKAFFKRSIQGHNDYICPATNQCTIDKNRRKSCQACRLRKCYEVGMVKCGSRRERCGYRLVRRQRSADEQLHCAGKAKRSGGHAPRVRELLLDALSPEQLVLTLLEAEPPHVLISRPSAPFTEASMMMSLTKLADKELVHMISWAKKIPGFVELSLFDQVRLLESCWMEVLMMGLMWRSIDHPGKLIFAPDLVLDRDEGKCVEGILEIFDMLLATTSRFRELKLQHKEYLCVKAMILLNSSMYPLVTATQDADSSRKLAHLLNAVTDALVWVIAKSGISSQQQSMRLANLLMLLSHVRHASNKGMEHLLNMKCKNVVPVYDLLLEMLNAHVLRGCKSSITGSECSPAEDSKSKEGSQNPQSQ

[3] = target: T1, Peroxisome proliferator-activated receptor alpha; assay: Antagonist activity at human PPAR-alpha assessed as inhibition of GW7647-induced effect after overnight incubation by cell-based luciferase reporter gene assay
[4] = AUC in CD-1 mouse at 30 mg/kg, ip; type: ADME, organism-based; design: dose 30 mg/kg, route intraperitoneal; settings: plasma
Procedure, shortened: (§1)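 Mouse pharmacokinetics in CD1 mice given a single intraperitoneal dose of 30 mpk, formulated in saline or in 98% saline/2% tween.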

[5] = target: T3, Thyroid hormone receptor beta (Homo sapiens, UniProt P10828); assay: Inhibition of human thyroid hormone receptor-beta
T3 sequence (P10828 whole entry): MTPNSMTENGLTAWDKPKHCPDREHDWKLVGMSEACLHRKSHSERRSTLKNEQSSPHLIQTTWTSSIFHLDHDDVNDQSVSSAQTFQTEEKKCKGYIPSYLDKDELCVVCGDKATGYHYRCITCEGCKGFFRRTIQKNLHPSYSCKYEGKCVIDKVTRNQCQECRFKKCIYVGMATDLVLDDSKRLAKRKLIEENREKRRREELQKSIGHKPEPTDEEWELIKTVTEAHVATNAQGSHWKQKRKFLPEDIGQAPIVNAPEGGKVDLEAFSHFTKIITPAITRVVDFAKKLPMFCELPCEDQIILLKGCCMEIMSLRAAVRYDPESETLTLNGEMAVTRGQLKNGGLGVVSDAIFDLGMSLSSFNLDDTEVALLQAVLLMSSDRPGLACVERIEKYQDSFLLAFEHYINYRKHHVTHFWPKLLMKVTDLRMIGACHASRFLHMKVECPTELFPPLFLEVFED

[6] = Solubility of the compound in aqueous buffer at pH 7.4 after 24 hrs by LC-MS/MS analysis; type: physicochemical
Procedure, shortened: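 Compound from a 10 mM DMSO stock was added to pH 7.4 buffer, vortexed 2 min, then shaken on an orbital shaker for 24 h at room temperature. Samples were then vacuum-filtered through a polycarbonate membrane before measurement.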

[7] = target: T4, Peroxisome proliferator-activated receptor gamma (Homo sapiens, UniProt P37231); assay: Inhibition of human PPAR-gamma
T4 sequence (P37231 whole entry): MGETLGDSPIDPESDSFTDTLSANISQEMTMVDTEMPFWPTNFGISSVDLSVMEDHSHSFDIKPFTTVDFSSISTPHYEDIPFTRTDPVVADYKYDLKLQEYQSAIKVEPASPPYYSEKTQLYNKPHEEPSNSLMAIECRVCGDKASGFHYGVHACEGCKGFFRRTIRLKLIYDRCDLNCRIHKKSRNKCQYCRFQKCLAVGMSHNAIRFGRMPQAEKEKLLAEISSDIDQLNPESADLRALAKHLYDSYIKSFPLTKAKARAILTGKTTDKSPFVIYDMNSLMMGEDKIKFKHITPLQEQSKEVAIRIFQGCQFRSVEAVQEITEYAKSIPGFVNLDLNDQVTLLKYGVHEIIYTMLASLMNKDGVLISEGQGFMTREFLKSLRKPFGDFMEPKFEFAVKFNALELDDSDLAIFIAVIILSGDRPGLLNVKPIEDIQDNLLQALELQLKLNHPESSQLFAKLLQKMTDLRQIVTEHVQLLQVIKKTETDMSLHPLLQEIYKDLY

[8] = target: T1, Peroxisome proliferator-activated receptor alpha; assay: Antagonist activity at GST-tagged PPAR-alpha (unknown origin) assessed as inhibition of GW7647-induced effect after 2 hrs by TR-FRET assay
Glucocorticoid receptor = target: T5, Glucocorticoid receptor (Homo sapiens, UniProt P04150); assay: Inhibition of human glucocorticoid receptor
T5 sequence (P04150 whole entry): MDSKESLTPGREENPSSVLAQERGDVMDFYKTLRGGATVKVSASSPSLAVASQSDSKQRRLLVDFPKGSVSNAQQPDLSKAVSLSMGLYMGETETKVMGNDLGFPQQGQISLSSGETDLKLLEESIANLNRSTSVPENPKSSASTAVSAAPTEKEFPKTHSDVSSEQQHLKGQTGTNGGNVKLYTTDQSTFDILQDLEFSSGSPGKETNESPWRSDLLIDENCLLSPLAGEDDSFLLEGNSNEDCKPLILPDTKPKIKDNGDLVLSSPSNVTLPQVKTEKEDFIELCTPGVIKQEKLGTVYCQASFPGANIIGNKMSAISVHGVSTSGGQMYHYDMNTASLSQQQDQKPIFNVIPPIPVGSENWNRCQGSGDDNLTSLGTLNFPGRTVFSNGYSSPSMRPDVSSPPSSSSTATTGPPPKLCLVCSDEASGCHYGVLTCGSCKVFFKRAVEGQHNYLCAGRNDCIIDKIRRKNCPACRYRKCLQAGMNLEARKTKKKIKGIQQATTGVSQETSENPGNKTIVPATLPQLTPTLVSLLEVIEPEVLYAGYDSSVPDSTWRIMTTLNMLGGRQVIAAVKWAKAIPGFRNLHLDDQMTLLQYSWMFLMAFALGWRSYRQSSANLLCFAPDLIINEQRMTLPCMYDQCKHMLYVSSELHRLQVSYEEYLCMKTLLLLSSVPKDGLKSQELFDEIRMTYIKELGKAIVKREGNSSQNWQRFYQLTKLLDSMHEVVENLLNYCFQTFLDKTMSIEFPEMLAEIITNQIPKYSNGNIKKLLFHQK

[9] = Cmax in CD-1 mouse at 30 mg/kg, ip after 1 hr; type: ADME, organism-based; design: dose 30 mg/kg, route intraperitoneal; settings: in vivo; procedure, shortened: as §1

SMILES: CCn1c(CCCc2ccc(-c3ccc(NS(=O)(=O)c4ccccc4)cn3)cc2)nn(Cc2ccc(C(C)(C)C)cc2)c1=O
- EC50 [1]: > 100 µM
- IC50 [2]: 6 µM
- Stability (Plasma): 140.6%
- Activity (Mus musculus): Active
- IC50 (Estrogen receptor beta): 15.2 µM
- IC50 [3]: 0.077 µM
- AUC [4]: 3400 ng·h/mL
- IC50 [5]: > 100 µM
- solubility at 24 h [6]: 1.5 µM (≈ 0.915 µg/mL)
- IC50 [7]: 15 µM
- EC50 [8]: 1.4 µM
- IC50 (Glucocorticoid receptor): 32.5 µM
- Cmax [9]: 1200 nM

From ChEMBL document CHEMBL3259631, “Identification of the first potent, selective and bioavailable PPARα antagonist” (Bioorg Med Chem Lett, 2014)
